This is an account of results in ChEMBL document CHEMBL1137278, “Aza-stilbenes as potent and selective c-RAF inhibitors” (Bioorg Med Chem Lett, 2006).

The source made the active and inactive calls. The rule behind the calls is not given here.

The nature of test [1]: Inhibition of c-RAF1/MEK1/ERK2 signalling pathway by SPA. Summed up:
(§1)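 Incubated 120 min at room temperature, stopped with EDTA/streptavidin SPA beads, counted by scintillation. 11-point 3-fold dilutions (0.0001–10 µM), normalized to DMSO and EDTA controls; IC50 fitted.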

Test [2] deals with Mitogen-activated protein kinase 10 (Homo sapiens) (UniProt P53779). Kind of test: Inhibition of JNK3.
The target in test [3] is MAP kinase p38 (Homo sapiens) (UniProt O15264+Q15759+Q16539+P53778). Nature of the test: Inhibition of p38. The test is classed as protein assay.
The target in test [4] is RAF proto-oncogene serine/threonine-protein kinase (Homo sapiens, UniProt P04049). Nature of the test: Inhibition of c-RAF. Summed up:
as §1

In test [5] the target is Tyrosine-protein kinase Fyn (Mus musculus) (UniProt P39688). Nature of the test: Inhibition of mouse FYN at 10 uM.
Test [6] has as its target Proto-oncogene tyrosine-protein kinase LCK (Mus musculus) (UniProt P06240). Nature of the test: Inhibition of mouse LCK at 10 uM.
The target of test [7] is Tyrosine-protein kinase Lyn (Homo sapiens) (UniProt P07948). Kind of test: Inhibition of LYN at 10 uM.
For test [8], the target named is Proto-oncogene tyrosine-protein kinase Src (Homo sapiens) (UniProt P12931). Nature of the test: Inhibition of SRC kinase at 10 uM.
In test [9] the target is Tyrosine-protein kinase Fyn (Mus musculus, UniProt P39688). Kind of test: Inhibition of mouse FYN.

What is called IC50 is the concentration that gives 50% inhibition.

Sequence of Mitogen-activated protein kinase 10 (Homo sapiens) (P53779 whole entry): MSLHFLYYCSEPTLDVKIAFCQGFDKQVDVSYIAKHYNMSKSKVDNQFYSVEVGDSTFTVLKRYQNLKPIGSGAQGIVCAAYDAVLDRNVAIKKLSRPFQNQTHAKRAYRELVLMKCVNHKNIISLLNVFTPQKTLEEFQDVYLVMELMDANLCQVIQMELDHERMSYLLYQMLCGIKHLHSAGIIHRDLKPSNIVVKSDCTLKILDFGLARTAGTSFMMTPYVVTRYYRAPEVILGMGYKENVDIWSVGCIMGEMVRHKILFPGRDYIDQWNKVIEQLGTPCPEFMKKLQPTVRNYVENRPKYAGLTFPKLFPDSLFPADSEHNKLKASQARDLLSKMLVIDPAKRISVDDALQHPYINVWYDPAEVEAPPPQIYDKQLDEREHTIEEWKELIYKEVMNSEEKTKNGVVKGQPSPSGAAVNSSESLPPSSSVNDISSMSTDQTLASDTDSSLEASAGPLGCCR
Sequence of RAF proto-oncogene serine/threonine-protein kinase (P04049 whole entry): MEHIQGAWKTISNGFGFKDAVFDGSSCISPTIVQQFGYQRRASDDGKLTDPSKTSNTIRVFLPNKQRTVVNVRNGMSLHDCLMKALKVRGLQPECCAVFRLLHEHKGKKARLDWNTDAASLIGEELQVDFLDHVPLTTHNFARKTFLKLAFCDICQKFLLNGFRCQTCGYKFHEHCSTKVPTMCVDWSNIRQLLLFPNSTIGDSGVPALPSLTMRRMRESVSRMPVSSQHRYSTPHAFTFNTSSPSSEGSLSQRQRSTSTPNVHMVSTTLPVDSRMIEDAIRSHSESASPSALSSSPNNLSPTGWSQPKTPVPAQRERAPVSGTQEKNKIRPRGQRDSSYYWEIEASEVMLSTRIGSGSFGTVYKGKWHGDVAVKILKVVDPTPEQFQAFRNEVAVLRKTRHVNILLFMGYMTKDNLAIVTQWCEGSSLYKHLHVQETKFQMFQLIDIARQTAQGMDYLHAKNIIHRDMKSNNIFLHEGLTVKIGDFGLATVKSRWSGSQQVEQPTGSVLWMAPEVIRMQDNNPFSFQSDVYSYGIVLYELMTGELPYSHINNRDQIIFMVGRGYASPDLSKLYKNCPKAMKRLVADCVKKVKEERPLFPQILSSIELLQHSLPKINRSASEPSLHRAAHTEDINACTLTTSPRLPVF
Sequence of Tyrosine-protein kinase Fyn (Mus musculus) (P39688 whole entry): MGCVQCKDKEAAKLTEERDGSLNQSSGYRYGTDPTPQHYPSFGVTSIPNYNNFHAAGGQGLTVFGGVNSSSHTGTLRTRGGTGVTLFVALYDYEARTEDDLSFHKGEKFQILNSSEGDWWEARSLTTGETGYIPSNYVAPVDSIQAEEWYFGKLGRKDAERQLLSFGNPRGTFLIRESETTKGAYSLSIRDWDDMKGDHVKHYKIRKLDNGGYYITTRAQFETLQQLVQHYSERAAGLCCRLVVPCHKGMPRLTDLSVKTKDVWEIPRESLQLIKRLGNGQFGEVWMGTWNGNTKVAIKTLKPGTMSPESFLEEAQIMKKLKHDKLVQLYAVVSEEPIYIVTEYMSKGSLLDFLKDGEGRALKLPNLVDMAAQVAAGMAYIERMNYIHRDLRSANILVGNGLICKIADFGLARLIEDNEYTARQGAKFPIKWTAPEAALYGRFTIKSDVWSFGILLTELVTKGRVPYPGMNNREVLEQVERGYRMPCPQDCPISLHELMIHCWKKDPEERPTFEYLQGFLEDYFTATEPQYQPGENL
Sequence of Tyrosine-protein kinase Fyn (P39688 whole entry): as above
Sequence of Proto-oncogene tyrosine-protein kinase LCK (Mus musculus) (P06240 2-509 limits assumed): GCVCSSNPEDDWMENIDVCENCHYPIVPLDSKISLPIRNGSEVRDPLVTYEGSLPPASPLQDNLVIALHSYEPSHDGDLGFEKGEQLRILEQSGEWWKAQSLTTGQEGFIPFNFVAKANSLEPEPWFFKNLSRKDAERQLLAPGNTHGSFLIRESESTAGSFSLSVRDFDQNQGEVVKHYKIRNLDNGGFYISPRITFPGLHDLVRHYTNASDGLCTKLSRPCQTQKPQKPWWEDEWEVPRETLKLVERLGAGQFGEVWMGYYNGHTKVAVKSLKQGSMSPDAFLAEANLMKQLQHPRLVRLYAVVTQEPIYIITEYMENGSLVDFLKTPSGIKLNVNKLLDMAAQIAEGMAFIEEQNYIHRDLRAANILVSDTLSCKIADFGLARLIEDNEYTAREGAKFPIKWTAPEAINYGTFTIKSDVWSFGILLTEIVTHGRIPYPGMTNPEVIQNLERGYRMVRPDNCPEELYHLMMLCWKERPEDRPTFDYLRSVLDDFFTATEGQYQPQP
Sequence of Proto-oncogene tyrosine-protein kinase Src (Homo sapiens) (P12931 2-536 limits assumed): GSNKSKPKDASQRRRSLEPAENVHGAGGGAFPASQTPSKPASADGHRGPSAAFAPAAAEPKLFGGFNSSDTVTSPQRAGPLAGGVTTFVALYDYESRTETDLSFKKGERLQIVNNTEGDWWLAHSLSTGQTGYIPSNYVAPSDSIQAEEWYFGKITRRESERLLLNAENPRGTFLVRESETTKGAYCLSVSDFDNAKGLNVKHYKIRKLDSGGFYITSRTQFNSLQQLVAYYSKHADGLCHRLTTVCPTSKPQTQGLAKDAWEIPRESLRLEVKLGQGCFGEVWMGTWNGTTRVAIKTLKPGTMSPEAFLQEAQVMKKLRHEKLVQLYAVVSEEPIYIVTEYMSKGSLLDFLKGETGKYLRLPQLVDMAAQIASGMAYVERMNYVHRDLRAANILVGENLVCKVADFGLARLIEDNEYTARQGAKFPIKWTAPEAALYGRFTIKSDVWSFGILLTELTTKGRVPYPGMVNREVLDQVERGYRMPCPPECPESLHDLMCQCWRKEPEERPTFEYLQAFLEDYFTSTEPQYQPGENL
Sequence of Tyrosine-protein kinase Lyn (Homo sapiens) (P07948 2-512 limits assumed): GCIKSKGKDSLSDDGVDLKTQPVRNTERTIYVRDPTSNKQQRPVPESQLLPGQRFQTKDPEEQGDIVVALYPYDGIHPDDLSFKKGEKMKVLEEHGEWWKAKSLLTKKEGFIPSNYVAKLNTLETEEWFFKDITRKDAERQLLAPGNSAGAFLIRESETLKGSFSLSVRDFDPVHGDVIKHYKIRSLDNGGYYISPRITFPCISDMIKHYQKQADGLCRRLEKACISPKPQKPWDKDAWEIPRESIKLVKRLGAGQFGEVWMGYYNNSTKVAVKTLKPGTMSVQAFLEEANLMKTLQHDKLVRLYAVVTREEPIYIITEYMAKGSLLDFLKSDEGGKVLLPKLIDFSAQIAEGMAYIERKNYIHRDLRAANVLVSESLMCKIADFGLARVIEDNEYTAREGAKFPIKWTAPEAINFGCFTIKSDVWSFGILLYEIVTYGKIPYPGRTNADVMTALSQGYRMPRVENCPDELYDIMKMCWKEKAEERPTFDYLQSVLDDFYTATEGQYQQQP

As to `Cc1cc(-c2cccnc2)cc(C)c1/C=C/c1cncc(-c2nn[nH]n2)c1`, in test [1], the “Log IC50” value is listed as -6.2.

On to `CNC(=O)Oc1cc(C)c(/C=C/c2cncc(C(N)=O)c2)c(C)c1`, for which the “Log IC50” value in [1] is on record as -8.1. The outcome in test [2] and in test [3] was inactive.

As for `CNC(=O)Oc1cc(C)c(/C=C/c2cncc(C#N)c2)c(C)c1`, the “Log IC50” value in test [1] was -7.4.

Consider `CNC(=O)Oc1cc(C)c(/C=C/c2cncc(C(=O)OC(C)(C)C)c2)c(C)c1`, for which the “Log IC50” value in [1] is on record as -7.

As for `Cc1cc(-c2ccsc2)cc(C)c1/C=C/c1cncc(-c2nn[nH]n2)c1`, the Log IC50 in test [1] is -6.

Regarding `Cc1cc(-c2ccco2)cc(C)c1/C=C/c1cncc(-c2nn[nH]n2)c1`, the “Log IC50” value in test [1] was -6.2.

As for `Cc1cc(O)cc(C)c1/C=C/c1cncc(C(=O)OC(C)(C)C)c1` [GW439255X], the “Log IC50” value in test [1] is on record as -5.4.

`CNC(=O)c1cncc(/C=C/c2c(C)cc(O)cc2C)c1`: the “Log IC50” value in test [1] is listed as -6.6.

Take `CNC(=O)Oc1cc(C)c(/C=C/c2cncc(C(=O)NC)c2)c(C)c1` [GW432441X]: the “Log IC50” value in [1] is recorded as -8.

For `CNC(=O)c1cncc(/C=C/c2c(Cl)cccc2Cl)c1` [GW445014X], the “Log IC50” value in test [1] was -6.6.

`Cc1cc(O)cc(C)c1/C=C/c1cncc(C(N)=O)c1` [GW435821X]: the “Log IC50” value in [1] is -6.8.

For the compound `Cc1cc(O)cc(C)c1/C=C/c1cncc(C#N)c1`, the “Log IC50” value in test [1] is -6.1.

As to `CNC(=O)c1cncc(/C=C/c2ccccc2C)c1` [GW445015X], the “Log IC50” value in test [1] is given as -5.5.

As to `Cc1cc(O)cc(C)c1/C=C/c1cncc(C(=O)N(C)C)c1` [GW427984X], in test [1], the “Log IC50” value is -5.1.

Turning to `Cc1cc(O)cc(C)c1/C=C/c1cncc(C(=O)O)c1`, in test [1], the “Log IC50” value is on record as -6.4. This compound registered an IC50 in [4] of 0.4 µM. Also, the result in [2] and in test [3] was inactive.

As for `Cc1cccc(C)c1/C=C/c1cncc(-c2nn[nH]n2)c1`, in test [1], the “Log IC50” value is -7.9. Further, the outcome in [2] and in [3] was inactive.

Consider `CCc1cccc(CC)c1/C=C/c1cncc(C(=O)NC)c1` [GW450241X], for which the “Log IC50” value in [1] is reported as -4.6.

Turning to `COC(=O)c1cncc(/C=C/c2c(C)cc(O)cc2C)c1` [GW406731X], the “Log IC50” value in test [1] is -6.2.

For the compound `CNC(=O)c1cncc(/C=C/c2ccccc2Cl)c1` [GW445017X], in test [1], the “Log IC50” value is reported as -5.7.

As for `Cc1cc(-c2cccs2)cc(C)c1/C=C/c1cncc(-c2nn[nH]n2)c1`, the “Log IC50” value in test [1] is given as -6.5.

With `CNC(=O)Oc1cc(C)c(/C=C/c2cncc(C(=O)O)c2)c(C)c1`, the “Log IC50” value in test [1] is -8.2. The outcome in [2] and in [3] was inactive.

Take `Cc1cc(-c2ccccn2)cc(C)c1/C=C/c1cncc(-c2nn[nH]n2)c1`: the “Log IC50” value in test [1] is -7. Also, the result in test [5], in [6], in test [7] and in test [8] was Active. Also, the result in test [2] and in test [3] was inactive.

Take `Cc1cccc(C)c1/C=C/c1cncc(C#N)c1`: in [1], the “Log IC50” value is -6.

Take `CNC(=O)c1cncc(/C=C/c2c(C)cccc2C)c1` [GW445012X]: the “Log IC50” value in test [1] is on record as -6.6.

Consider `Cc1cc(O)cc(C)c1/C=C/c1cncc(-c2nn[nH]n2)c1`, for which the “Log IC50” value in test [1] is on record as -8.4. Besides, the IC50 was 0.004 µM in [4] and 0.04 µM in [9]. For the same compound, the result in test [2] and in test [3] was inactive.

Regarding `CNC(=O)Oc1cc(C)c(/C=C/c2cncc(C(=O)N(C)C)c2)c(C)c1`, the “Log IC50” value in test [1] is reported as -5.1.

Consider `CNC(=O)c1cncc(/C=C/c2c(C)cccc2Cl)c1`, for which, in [1], the “Log IC50” value was -7.1.

Take `CNC(=O)Oc1cc(C)c(/C=C/c2cncc(C(=O)OC)c2)c(C)c1`: the “Log IC50” value in test [1] is -7.5.
